# Screens deposited in PubChem by several laboratories.
# Compounds with a hit are over-represented: about 3.9% of the library has one in this group of screens.
# UPR XBP1 act: activators of adaptive XBP1 UPR arm, primary screen, cell-based, CHO-XBP1 luciferase reporter, luminescence, uHTS; IRE1-XBP1 UPR activation; percent of tunicamycin response, DMSO as zero; 330,000 compounds, 0.33% hits; activation, % at 20 µM;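 active = versus positive control, 20 µM dose yields 30% or more activation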;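 note: 100% = tunicamycin at 10 µg/mL and 0% = DMSO only wells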
#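 Test system: CHO-XBP1 luciferase reporter cells | Buffer or medium: Serum-containing F12 medium, 10% FBS | Schedule: 6 h compound exposure at 37 °C, 5% CO2 | Detection: Steady-Glo luciferase glow luminescence, 10 min after reagent addition | Read-out basis: Activation, % of tunicamycin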
# CHOP inhibitor: inhibitors of CHOP promoter induction, primary screen, cell-based, unfolded protein response, luciferase reporter. AID 2732, 2010. CHO-K1 CHOP-promoter luciferase, tunicamycin-induced, 15-18 h. 220,000 compounds, 3.8% hits. inhibition, % at 10 µM;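 active = compounds that reduced the stress-induced luciferase reporter signal by more than about 70% of percent inhibition, limit read from the data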;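 note: 0% = tunicamycin plus vehicle and 100% = wells without tunicamycin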
# Gli-Sufu antag: Gli-Sufu pathway antagonists, primary screen, luciferase luminescence, Sufu-KO-LIGHT cells, uHTS | Sufu-KO-LIGHT fibroblasts, Gli luciferase reporter luminescence | 340,000 compounds, 0.74% hits | inhibition, % at 5 µM;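 active = inhibition above about 55%, limit read from the data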;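 note: 0% = DMSO-treated cells and 100% = wells with medium but no cells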
# CHOP UPR activ: activators of apoptotic CHOP UPR arm, primary screen, cell-based, CHO-CHOP luciferase reporter, luminescence, uHTS | activation, % at 10 µM | AID 449763, 2010 | 330,000 compounds, 0.34% hits | UPR activation; percent of tunicamycin response over DMSO baseline;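 active = at 10 µM dose, activation of 40% or more, normalized to positive control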;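 note: 100% = tunicamycin at 10 µg/mL and 0% = DMSO alone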
#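 Test system: CHO CHOP reporter cells. Input: 500 CHO-CHOP cells per well. Medium: F12 with 10% FBS. Technique: luciferase luminescence. Measure: percent activation relative to tunicamycin control. Dosing: 10 µM compound, 0.5% DMSO. Timing: 16-18 h cell attachment, then 6 h compound exposure, 37 °C.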
# 697 NFkB inh: inhibitors of PMA/ionomycin-induced NF-kB reporter, 697 cells, primary screen, B-cell NF-kB inhibitor project, cell-based, luminescence, uHTS. 697 B-cell NF-kB luciferase reporter, 16 h. inhibition, % at 4 µM. 330,000 compounds, 0.33% hits; in the data active = inhibition above about 35%
# Jurkat NFkB inh: inhibitors of induced NF-kB luciferase reporter, primary screen, TCR NF-kB activation inhibitor project, cell-based, luminescence, uHTS. Jurkat, PMA/ionomycin-induced NF-kB luciferase reporter. inhibition, % at 4 µM. 330,000 compounds, 0.53% hits; in the data active = inhibition above about 50%
# 697 NFkB conf: PMA/ionomycin-induced NF-kB reporter inhibitors, 697 retest, confirmation, B-cell NF-kB inhibitor project, cell-based, luminescence, single concentration; 697 B-cell NF-kB luciferase, 16 h; inhibition, % at 4 µM; 2,000 compounds, 35% hits; shares compounds with 697 NFkB inh; in the data active = inhibition mostly above about 28%, no sharp cut-off; inactive = mostly below about 22%
# * marks the source's active call; other numbers are inactive results; · = no result shown.
SMILES,UPR XBP1 act,CHOP inhibitor,Gli-Sufu antag,CHOP UPR activ,697 NFkB inh,Jurkat NFkB inh,697 NFkB conf
NC(=O)CC(NC(=O)c1ccc(Br)cc1)c1ccc(N2CCC(Cc3ccccc3)CC2)c([N+](=O)[O-])c1 (stereo not drawn),2,·,50,1,-2,27,·
COc1ccc(-n2nc(C(=O)NCC(=O)NCCCN3CCOCC3)c3ccccc3c2=O)c(OC)c1,-2,·,8,0,2,-7,·
O=C(Nc1cnn(Cc2ccc(F)cc2)c1)c1cc(-c2ccco2)on1,4,7,0,3,41*,-9,-10
CCc1ccc(OCC(=O)Nc2ccc3c(c2)OCCO3)cc1,-3,·,2,3,9,-5,·
Cc1ccc(C(CNC(=O)c2ccco2)N2CCN(C)CC2)cc1 (stereo not drawn),-1,·,3,0,18,4,·
COc1ccccc1C(=O)Nc1ccc(OCC(=O)N2CC(C)OC(C)C2)cc1 (stereo not drawn),-2,·,-20,-1,10,4,·
CCC(C)N1C(=O)/C(=C/c2c(NCCCOC(C)C)nc3c(C)cccn3c2=O)SC1=S (stereo not drawn),-2,12,19,1,38*,13,34*
C/C=C/CSc1nc2c(c(=O)[nH]c(=O)n2C)n1CCC,0,50,9,1,-25,-5,·
CCC(C)C(NC(=O)C1CCC(C)CC1)C(=O)Nc1ccc(OC)cc1OC (stereo not drawn),-1,10,2,2,17,8,·
COc1ccccc1CCNC(=O)c1cccc(S(=O)(=O)N2CCc3ccccc3C2)c1,-1,·,-2,-1,10,-1,·
Cc1cc(N(C)C)ccc1N=Nc1ccc(N)cc1,4,·,18,3,69*,-10,79*
O=C(NNC(=O)c1ccccc1O)c1ccc(Cl)c(S(=O)(=O)N2CCc3ccccc32)c1,0,·,63*,3,85*,-10,97*
CCOc1ncnc2c1oc1nc(CC(C)C)c3c(c12)CC(C)(C)OC3,8,-7,-1,1,20,6,·
CC(=O)Nc1cn(-c2ccccc2)nc1-c1ccccc1,2,0,-1,2,-3,-17,·
O=S(=O)(NC1=NCCCCC1)c1ccc(Cl)cc1Cl,-4,·,7,-1,13,-12,·
CCCCC1=CC2=C(c3ccco3)C(=O)C(C)(OC(=O)c3ccc(OC)cc3)C(=O)C2=CN1CCOC (stereo not drawn),3,-199,-2,3,12,16,·
Cc1cc(C(=O)NC(C)C2CC2)c(Cl)cc1Cl (stereo not drawn),-3,·,·,1,-7,5,·
O=C(CN1C(=O)c2ccccc2S1(=O)=O)c1ccc(OC(F)F)cc1,-9,·,78*,-7,40*,17,36*
O=C(Nc1nc2ccccc2s1)c1ccc(OCC2CCCO2)cc1 (stereo not drawn),-3,26,·,2,-401,-130,-373
CCOC(=O)C(NC(=O)Nc1ccccc1)(OCC)C(F)(F)F (stereo not drawn),-3,-1,3,-1,15,8,·
CNC(=O)c1cc(Nc2nnc(-c3ccc(O)cc3)c3ccccc23)ccc1OC,3,-9,-8,-1,35*,8,29*
CC(C)c1nc2oc3c(NCC4CCCO4)ncnc3c2c2c1CCC2 (stereo not drawn),6,56,4,5,42*,7,24
O=c1oc2ccccc2n1Cc1ccccc1F,-2,·,-1,-2,19,0,·
